# Many of the other results were omitted from the sample, so hits are more common in it than they were.
# T cruzi HTS: inhibitors of intracellular Trypanosoma cruzi; intracellular Trypanosoma cruzi in host cells, plate reader; activity score (inhibition), % at 5.01 µM; 4.9% of 22,000 active; in the data active = activity score above about 55%; inconclusive = no clear call, values can overlap the other calls;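 note: parasites and compound incubated about four days before reading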
# A1 apoptosis 2: compounds inhibiting A1, read as caspase activation. MEF A1-2A-BIM cells, caspase-Glo luminescence, 3 h; percent of clofoctol response, DMSO zero. caspase activation, % (test concentration not listed). 24,000 tested, under 10 active; in the data active = caspase activation above about 5.9%; inconclusive = no clear call, values can overlap the other calls; inactive = below about 2.2%
#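 Test system – A1-2A-BIM-expressing MEF cells · Input – 2500 cells/well · Medium – RPMI-1640 growth medium with 10% FBS · Compound dosing – 50 nL pinned compound · Timing – 3 h compound exposure at 37 °C · Technique – Caspase-Glo luminescence (DEVD substrate) · Evaluation – Caspase-3/7 activity from luminescence increase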
# INS-1E rescue: preserves ATP levels in cytokine-treated INS-1E cells; 0.1% of 20,000 active; protection from cytokine-induced ATP loss, % at 10 µM; INS-1E cytokine-induced death, ATP luminescence, 48 h; normalised: neutral wells 0, positive control 100;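 active = mean replicate protection from cytokine-induced ATP loss at least 50% and at least 75% of replicates each reaching 50%; inconclusive = meets only one of the two criteria, mean or replicate share; inactive = fails both the mean and replicate share criteria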
#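 Assay system: INS-1E rat insulinoma cells. Amount: 8000 cells per well. Medium: phenol-red-free RPMI with 5% fetal bovine serum. Reagent: IL-1β, TNF-α and IFN-γ cytokine mix. Doses: one compound concentration, pin transfer. Schedule: 48 h co-treatment, 10 min post-lysis read. Detection: CellTiter-Glo luminescence measuring cellular ATP.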
# Hits are given with their value; . = inactive; ? = inconclusive; / = no result shown.
SMILES,T cruzi HTS,A1 apoptosis 2,INS-1E rescue
Cc1noc(C)c1NC(=O)Nc1ccc2c(c1)CC(=O)N([C@H](C)CO)C[C@@H](C)[C@H](CN(C)Cc1ccc(Cl)c(Cl)c1)O2,.,.,.
Cc1ccc(S(=O)(=O)N(C)C[C@H]2Oc3ccc(NS(=O)(=O)c4c(C)noc4C)cc3CC(=O)N([C@H](C)CO)C[C@@H]2C)cc1,/,.,/
C[C@H]1CN([C@@H](C)CO)C(=O)c2cccc(NS(=O)(=O)c3ccc(F)cc3)c2O[C@@H]1CN(C)Cc1ccc(-c2ccccc2)cc1,.,.,.
C[C@@H]1CN([C@@H](C)CO)C(=O)CCCn2nncc2CO[C@H]1CN(C)C(=O)C1CCCCC1,.,/,/
C[C@@H]1CN([C@H](C)CO)C(=O)Cc2cc(NC(=O)Cc3cn(C)c4ccccc34)ccc2O[C@@H]1CN(C)CC1CCCCC1,.,.,.
COc1ccc(S(=O)(=O)N(C)C[C@@H]2Oc3ccc(NC(=O)CCCN(C)C)cc3CC(=O)N([C@H](C)CO)C[C@H]2C)cc1,.,.,.
COc1ccc(NC(=O)Nc2cccc3c2O[C@@H](CN(C)Cc2ccc(Cl)c(Cl)c2)[C@@H](C)CN([C@H](C)CO)C3=O)cc1,59,/,.
C[C@@H]1CN([C@@H](C)CO)C(=O)Cc2cc(NC(=O)Nc3ccc(C(F)(F)F)cc3)ccc2O[C@@H]1CN(C)S(=O)(=O)c1cccs1,73,.,.
Cc1ccc(S(=O)(=O)N(C)C[C@@H]2Oc3ccc(NC(=O)c4ccncc4)cc3C(=O)N([C@H](C)CO)C[C@@H]2C)cc1,63,/,.
C[C@H](CO)N1C[C@H](C)[C@@H](CN(C)Cc2ccc(C(=O)Nc3ccccc3N)cc2)Oc2c(NC(=O)C3CCOCC3)cccc2C1=O,.,.,.
C[C@H]1CN([C@@H](C)CO)C(=O)Cc2cc(NC(=O)Nc3ccc(C(F)(F)F)cc3)ccc2O[C@@H]1CN(C)Cc1ccc(-c2ccccc2)cc1,70,/,.
C[C@H](CO)N1C[C@H](C)[C@@H](CN(C)Cc2ccc(C(F)(F)F)cc2)Oc2ccc(NC(=O)C3CCCCC3)cc2C1=O,.,/,.
C[C@H](CO)N1C[C@H](C)[C@@H](CN(C)S(=O)(=O)c2ccc(F)cc2)Oc2c(NC(=O)c3nc4ccccc4s3)cccc2C1=O,?,/,.
C[C@H](CO)N1C[C@H](C)[C@@H](CN(C)CC2CCCCC2)Oc2ccc(NS(C)(=O)=O)cc2C1=O,/,.,/
C[C@@H]1CN([C@@H](C)CO)C(=O)Cc2cc(NC(=O)Nc3ccc(C(F)(F)F)cc3)ccc2O[C@@H]1CN(C)C(=O)Nc1ccc(C(F)(F)F)cc1,76,.,.
C[C@@H]1CN([C@H](C)CO)C(=O)Cc2cc(NC(=O)c3ccncc3)ccc2O[C@H]1CN(C)Cc1ccc(C(=O)Nc2ccccc2N)cc1,.,.,.
CN(C)C(=O)[C@@]1(Cc2ccccc2CN=[N+]=[N-])N=C(c2ccc(OCCCO)cc2)O[C@H]1c1ccccc1,/,.,/
C[C@@H]1CCCCO[C@@H](CN(C)S(=O)(=O)c2ccccc2)[C@H](C)CN([C@@H](C)CO)C(=O)c2cc(NC(=O)Cc3ccccc3)ccc2O1,/,.,/
C[C@H](CO)N1C[C@H](C)[C@@H](CN(C)Cc2ccc(C(=O)O)cc2)Oc2c(NS(=O)(=O)c3ccc(Cl)cc3)cccc2C1=O,.,.,.
C[C@H](CO)N1C[C@H](C)[C@H](CN(C)S(=O)(=O)c2ccc(Cl)cc2)Oc2ccc(NC(=O)Nc3ccc(C(F)(F)F)cc3)cc2CC1=O,63,/,.
C[C@H](CO)N1C[C@H](C)[C@H](CN(C)Cc2ccc(Cl)c(Cl)c2)Oc2ccc(NS(=O)(=O)c3ccc(Cl)cc3)cc2C1=O,.,/,.
C[C@H](CO)N1C[C@H](C)[C@@H](CN(C)Cc2ccncc2)Oc2c(NC(=O)C3CCOCC3)cccc2C1=O,.,.,.
C[C@@H]1CN([C@@H](C)CO)C(=O)c2cc(NC(=O)Nc3ccc(F)cc3)ccc2O[C@@H](C)CCCCO[C@@H]1CN(C)CC1CCCCC1,/,.,/
COc1ccc(NC(=O)Nc2cccc3c2O[C@H](CN(C)Cc2ccc(Cl)c(Cl)c2)[C@H](C)CN([C@H](C)CO)C3=O)cc1,.,/,.
C[C@@H]1CN([C@H](C)CO)C(=O)Cc2cc(NC(=O)Cc3cn(C)c4ccccc34)ccc2O[C@H]1CN(C)Cc1ccc(-c2ccccc2)cc1,64,.,.
SMILES,T cruzi HTS,A1 apoptosis 2,INS-1E rescue
C[C@@H]1CN([C@@H](C)CO)C(=O)c2cccc(NC(=O)c3nc4ccccc4s3)c2O[C@H]1CN(C)Cc1ccccc1,.,.,.
C[C@@H]1CN([C@@H](C)CO)C(=O)c2cccc(NC(=O)c3nc4ccccc4s3)c2O[C@@H]1CN(C)S(=O)(=O)c1ccc(Cl)cc1,.,.,.
C[C@@H]1CN([C@H](C)CO)C(=O)c2cccc(NC(=O)CCCCCC(=O)Nc3ccccc3N)c2O[C@H]1CN(C)Cc1ccccc1,/,.,/
C[C@H]1CN([C@@H](C)CO)C(=O)Cc2cc(NS(=O)(=O)c3ccc(Cl)cc3)ccc2O[C@@H]1CN(C)CC1CCCCC1,.,.,.
C[C@@H]1CN([C@H](C)CO)C(=O)c2cccc(NC(=O)Nc3ccc(C(F)(F)F)cc3)c2O[C@@H]1CN(C)CC1CC1,.,.,.
C[C@@H]1CCCCO[C@@H](CN(C)C(=O)Nc2ccc(C(F)(F)F)cc2)[C@@H](C)CN([C@H](C)CO)C(=O)c2cc(NC(=O)Nc3ccc(F)cc3)ccc2O1,71,.,.
C[C@H](CO)N1C[C@H](C)[C@H](CN(C)Cc2ccc(-c3ccccc3)cc2)Oc2ccc(NC(=O)Nc3ccccc3)cc2CC1=O,?,/,.
C[C@@H]1CN([C@@H](C)CO)C(=O)Cc2cc(NS(=O)(=O)c3ccc(Cl)cc3)ccc2O[C@@H]1CN(C)Cc1ccc(C(F)(F)F)cc1,58,.,.
C[C@@H]1CN([C@@H](C)CO)C(=O)Cc2cc(NC(=O)Nc3ccc(C(F)(F)F)cc3)ccc2O[C@@H]1CN(C)S(=O)(=O)c1ccc(F)cc1,81,/,.
C[C@@H]1CCCCO[C@H](CN(C)Cc2ccc(Cl)c(Cl)c2)[C@@H](C)CN([C@H](C)CO)C(=O)c2cc(NC(=O)Nc3cccc4ccccc34)ccc2O1,62,.,.
C[C@@H]1CN([C@@H](C)CO)C(=O)Cc2cc(NC(=O)Nc3ccc(C(F)(F)F)cc3)ccc2O[C@@H]1CN(C)S(=O)(=O)c1ccccc1,75,/,.
C[C@H](CO)N1C[C@H](C)[C@H](CN(C)Cc2ccc(-c3ccccc3)cc2)Oc2ccc(NC(=O)Nc3ccc(C(F)(F)F)cc3)cc2CC1=O,65,/,.
C[C@H]1CCCCO[C@@H](CN(C)Cc2ccc3c(c2)OCO3)[C@@H](C)CN([C@@H](C)CO)C(=O)c2cc(NS(C)(=O)=O)ccc2O1,/,.,/
Cc1noc(C)c1NC(=O)N(C)C[C@@H]1Oc2ccc(NC(=O)NC3CCCCC3)cc2CC(=O)N([C@H](C)CO)C[C@H]1C,.,/,.
Cc1noc(C)c1NC(=O)Nc1ccc2c(c1)C(=O)N([C@@H](C)CO)C[C@H](C)[C@H](CN(C)Cc1ccc(C(=O)O)cc1)OCCCC[C@H](C)O2,/,.,/
C[C@@H]1CN([C@@H](C)CO)C(=O)c2cc(NC(=O)C3CC3)ccc2O[C@H]1CN(C)Cc1ccc(C(=O)Nc2ccccc2N)cc1,.,.,.

# Screening data as filed in PubChem.
